In ChEMBL document CHEMBL1955770, “Inhibition of S/G2 phase CDK4 reduces mitotic fidelity” (J Biol Chem, 2006):

Legend:
[1] = molecular target: LIM domain kinase 1 (Homo sapiens) (UniProt P53667); assay: Inhibition of LIMK1 at 1 uM
[2] = molecular target: Tyrosine-protein kinase JAK1 (Homo sapiens) (UniProt P23458); assay: Inhibition of JAK1(Kin.Dom.1) at 1 uM
[3] = molecular target: Phosphorylase b kinase gamma catalytic chain, liver/testis isoform (Homo sapiens) (UniProt P15735); assay: Inhibition of PHKG2 at 1 uM
[4] = molecular target: Calcium/calmodulin-dependent protein kinase kinase 1 (Homo sapiens) (UniProt Q8N5S9); assay: Inhibition of CAMKK1 at 1 uM
[5] = molecular target: High affinity nerve growth factor receptor (Homo sapiens) (UniProt P04629); assay: Inhibition of TRKA at 1 uM
[6] = molecular target: Serine/threonine-protein kinase B-raf (Homo sapiens) (UniProt P15056); assay: Inhibition of BRAF at 1 uM
Summary of the method: (§1)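 Competition binding screen across a kinase panel with compound at 1 μM. Read-out is % competition. Kinases not hit at this concentration were scored '<50'. No Kd was determined for hits.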

[7] = molecular target: Mitogen-activated protein kinase 8 (Homo sapiens) (UniProt P45983); assay: Inhibition of JNK1 at 1 uM
[8] = molecular target: Tyrosine-protein kinase ABL1 (Homo sapiens) (UniProt P00519); assay: Inhibition of ABL1 at 1 uM
[9] = molecular target: Insulin-like growth factor 1 receptor (Homo sapiens, UniProt P08069); assay: Inhibition of IGF1R at 1 uM
[10] = molecular target: Platelet-derived growth factor receptor alpha (Homo sapiens) (UniProt P16234); assay: Inhibition of PDGFRA at 1 uM
[11] = molecular target: Dual specificity protein kinase TTK (Homo sapiens) (UniProt P33981); assay: Inhibition of TTK at 1 uM
[12] = molecular target: Serine/threonine-protein kinase Nek9 (Homo sapiens) (UniProt Q8TD19); assay: Inhibition of NEK9 at 1 uM
[13] = molecular target: Mitogen-activated protein kinase 12 (Homo sapiens) (UniProt P53778); assay: Inhibition of p38-gamma at 1 uM
[14] = molecular target: Serine/threonine-protein kinase PAK 4 (Homo sapiens) (UniProt O96013); assay: Inhibition of PAK4 at 1 uM
[15] = molecular target: Mitogen-activated protein kinase kinase kinase 4 (Homo sapiens) (UniProt Q9Y6R4); assay: Inhibition of MAP3K4 at 1 uM
[16] = molecular target: Mitogen-activated protein kinase 9 (Homo sapiens) (UniProt P45984); assay: Inhibition of JNK2 at 1 uM
[17] = molecular target: Vascular endothelial growth factor receptor 2 (Homo sapiens) (UniProt P35968); assay: Inhibition of VEGFR2 at 1 uM
[18] = molecular target: Calcium/calmodulin-dependent protein kinase type 1G (Homo sapiens) (UniProt Q96NX5); assay: Inhibition of CAMK1G at 1 uM; summary of the method: as §1
[19] = molecular target: Ribosomal protein S6 kinase alpha-3 (Homo sapiens) (UniProt P51812); assay: Inhibition of RPS6KA3 Kin.Dom.1 at 1 uM
[20] = molecular target: Calcium/calmodulin-dependent protein kinase type II subunit alpha (Homo sapiens) (UniProt Q9UQM7); assay: Inhibition of CAMK2A at 1 uM; summary of the method: as §1
[21] = molecular target: Phosphorylase b kinase gamma catalytic chain, skeletal muscle/heart isoform (Homo sapiens) (UniProt Q16816); assay: Inhibition of PHKG1 at 1 uM
[22] = molecular target: Tyrosine-protein kinase Yes (Homo sapiens) (UniProt P07947); assay: Inhibition of YES at 1 uM
[23] = molecular target: Ephrin type-A receptor 5 (Homo sapiens) (UniProt P54756); assay: Inhibition of EPHA5 at 1 uM
[24] = molecular target: Serine/threonine-protein kinase PAK 1 (Homo sapiens) (UniProt Q13153); assay: Inhibition of PAK1 at 1 uM
[25] = molecular target: Tyrosine-protein kinase ABL2 (Homo sapiens) (UniProt P42684); assay: Inhibition of ABL2 at 1 uM; summary of the method: as §1
[26] = molecular target: Serine/threonine-protein kinase Nek6 (Homo sapiens) (UniProt Q9HC98); assay: Inhibition of NEK6 at 1 uM
[27] = molecular target: Aurora kinase A (Homo sapiens) (UniProt O14965); assay: Inhibition of AURKA at 1 uM; summary of the method: as §1

Sequence of Calcium/calmodulin-dependent protein kinase kinase 1 (Homo sapiens) (Q8N5S9 whole entry, looked up): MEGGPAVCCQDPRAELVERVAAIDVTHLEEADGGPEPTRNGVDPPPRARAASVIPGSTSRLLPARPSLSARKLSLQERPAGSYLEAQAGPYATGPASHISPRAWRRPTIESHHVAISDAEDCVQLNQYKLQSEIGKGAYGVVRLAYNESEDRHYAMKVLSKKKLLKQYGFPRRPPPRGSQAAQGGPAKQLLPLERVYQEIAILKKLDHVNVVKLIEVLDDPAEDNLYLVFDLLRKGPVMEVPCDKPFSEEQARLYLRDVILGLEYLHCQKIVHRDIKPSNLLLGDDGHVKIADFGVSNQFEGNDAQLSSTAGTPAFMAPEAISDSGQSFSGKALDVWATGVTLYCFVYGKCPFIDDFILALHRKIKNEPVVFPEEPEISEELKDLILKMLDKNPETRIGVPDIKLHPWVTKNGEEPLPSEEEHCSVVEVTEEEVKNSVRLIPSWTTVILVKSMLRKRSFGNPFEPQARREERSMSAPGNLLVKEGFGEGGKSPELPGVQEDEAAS
Sequence of Phosphorylase b kinase gamma catalytic chain, liver/testis isoform (Homo sapiens) (P15735 whole entry, canonical isoform): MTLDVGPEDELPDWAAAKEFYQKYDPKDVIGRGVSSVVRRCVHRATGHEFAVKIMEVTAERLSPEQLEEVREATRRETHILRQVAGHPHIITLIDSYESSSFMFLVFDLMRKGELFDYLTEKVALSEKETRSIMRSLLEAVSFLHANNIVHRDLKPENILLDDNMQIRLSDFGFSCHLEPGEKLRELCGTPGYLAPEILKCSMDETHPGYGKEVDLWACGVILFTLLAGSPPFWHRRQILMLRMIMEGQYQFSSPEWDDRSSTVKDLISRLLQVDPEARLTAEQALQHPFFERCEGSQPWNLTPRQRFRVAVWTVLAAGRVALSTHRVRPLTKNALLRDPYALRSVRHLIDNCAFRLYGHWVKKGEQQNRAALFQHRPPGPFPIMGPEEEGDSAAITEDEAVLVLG
Sequence of LIM domain kinase 1 (Homo sapiens) (P53667 whole entry, looked up, the tested form may be a part): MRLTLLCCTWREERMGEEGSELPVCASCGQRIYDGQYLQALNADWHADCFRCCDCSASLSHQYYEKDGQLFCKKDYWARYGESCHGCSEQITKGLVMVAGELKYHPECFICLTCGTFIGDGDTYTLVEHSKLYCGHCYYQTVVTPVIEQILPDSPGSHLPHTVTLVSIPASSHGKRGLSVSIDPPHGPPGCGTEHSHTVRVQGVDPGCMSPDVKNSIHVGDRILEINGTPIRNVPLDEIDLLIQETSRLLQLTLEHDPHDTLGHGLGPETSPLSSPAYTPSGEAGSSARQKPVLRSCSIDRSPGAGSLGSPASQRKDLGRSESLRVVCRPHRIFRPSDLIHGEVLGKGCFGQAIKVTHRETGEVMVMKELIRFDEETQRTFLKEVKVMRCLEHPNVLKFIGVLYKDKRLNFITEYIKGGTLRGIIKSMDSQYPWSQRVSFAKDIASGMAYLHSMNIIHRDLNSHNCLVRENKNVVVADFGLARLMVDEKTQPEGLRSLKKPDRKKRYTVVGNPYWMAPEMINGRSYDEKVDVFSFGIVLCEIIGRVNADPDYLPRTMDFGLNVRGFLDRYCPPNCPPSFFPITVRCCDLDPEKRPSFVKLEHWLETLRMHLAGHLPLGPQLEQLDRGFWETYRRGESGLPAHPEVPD
Sequence of Tyrosine-protein kinase ABL1 (Homo sapiens) (P00519 whole entry): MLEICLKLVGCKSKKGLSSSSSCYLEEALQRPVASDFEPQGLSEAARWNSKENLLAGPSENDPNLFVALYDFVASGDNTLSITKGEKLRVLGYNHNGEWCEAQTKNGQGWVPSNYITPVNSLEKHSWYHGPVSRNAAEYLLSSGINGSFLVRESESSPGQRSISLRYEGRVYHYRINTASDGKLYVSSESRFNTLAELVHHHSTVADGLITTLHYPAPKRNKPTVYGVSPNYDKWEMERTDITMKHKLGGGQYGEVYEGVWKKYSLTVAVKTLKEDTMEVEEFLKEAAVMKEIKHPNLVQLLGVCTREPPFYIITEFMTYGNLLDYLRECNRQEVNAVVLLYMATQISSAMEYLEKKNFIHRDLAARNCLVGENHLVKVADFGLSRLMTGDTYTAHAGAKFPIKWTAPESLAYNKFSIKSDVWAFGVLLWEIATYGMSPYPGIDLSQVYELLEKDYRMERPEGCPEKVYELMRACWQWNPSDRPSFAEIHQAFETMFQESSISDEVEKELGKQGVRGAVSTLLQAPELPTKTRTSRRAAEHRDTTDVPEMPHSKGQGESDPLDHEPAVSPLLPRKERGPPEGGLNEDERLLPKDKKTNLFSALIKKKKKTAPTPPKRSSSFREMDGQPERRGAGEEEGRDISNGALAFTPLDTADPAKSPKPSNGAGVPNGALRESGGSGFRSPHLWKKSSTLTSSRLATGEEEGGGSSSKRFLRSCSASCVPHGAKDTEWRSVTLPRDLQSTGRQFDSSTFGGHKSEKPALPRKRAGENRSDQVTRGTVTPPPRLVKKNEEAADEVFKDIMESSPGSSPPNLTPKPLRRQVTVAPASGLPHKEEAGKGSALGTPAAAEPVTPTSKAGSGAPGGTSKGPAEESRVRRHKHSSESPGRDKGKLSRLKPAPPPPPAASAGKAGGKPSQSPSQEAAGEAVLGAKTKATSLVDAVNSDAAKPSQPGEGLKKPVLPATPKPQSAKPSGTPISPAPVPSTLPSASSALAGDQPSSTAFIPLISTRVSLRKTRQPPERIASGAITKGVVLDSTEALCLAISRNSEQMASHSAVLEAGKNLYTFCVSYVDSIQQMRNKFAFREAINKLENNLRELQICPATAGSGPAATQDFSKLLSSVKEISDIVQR
Sequence of Mitogen-activated protein kinase 9 (Homo sapiens) (P45984 whole entry, looked up): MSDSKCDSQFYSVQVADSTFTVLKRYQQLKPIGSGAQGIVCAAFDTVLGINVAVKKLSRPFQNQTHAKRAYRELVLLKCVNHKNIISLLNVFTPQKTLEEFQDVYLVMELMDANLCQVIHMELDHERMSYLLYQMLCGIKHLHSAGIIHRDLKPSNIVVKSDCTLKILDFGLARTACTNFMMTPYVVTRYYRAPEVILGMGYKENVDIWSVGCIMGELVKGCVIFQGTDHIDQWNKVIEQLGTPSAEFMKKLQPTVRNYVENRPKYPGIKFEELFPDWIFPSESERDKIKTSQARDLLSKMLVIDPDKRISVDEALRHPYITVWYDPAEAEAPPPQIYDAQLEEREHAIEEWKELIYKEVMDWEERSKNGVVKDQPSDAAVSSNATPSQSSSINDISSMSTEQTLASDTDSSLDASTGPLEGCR
Sequence of Phosphorylase b kinase gamma catalytic chain, skeletal muscle/heart isoform (Homo sapiens) (Q16816 whole entry, looked up, canonical isoform): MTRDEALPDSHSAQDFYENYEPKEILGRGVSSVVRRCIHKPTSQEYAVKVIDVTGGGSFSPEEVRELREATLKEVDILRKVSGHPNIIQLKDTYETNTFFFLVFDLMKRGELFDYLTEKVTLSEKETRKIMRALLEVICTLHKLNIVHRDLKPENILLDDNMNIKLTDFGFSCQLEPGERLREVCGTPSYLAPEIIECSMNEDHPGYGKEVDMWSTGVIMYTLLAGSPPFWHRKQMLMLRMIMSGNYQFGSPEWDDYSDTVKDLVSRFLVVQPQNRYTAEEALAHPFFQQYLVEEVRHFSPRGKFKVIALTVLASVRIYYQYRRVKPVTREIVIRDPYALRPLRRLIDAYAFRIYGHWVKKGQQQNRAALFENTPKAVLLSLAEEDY
Sequence of Dual specificity protein kinase TTK (Homo sapiens) (P33981 whole entry): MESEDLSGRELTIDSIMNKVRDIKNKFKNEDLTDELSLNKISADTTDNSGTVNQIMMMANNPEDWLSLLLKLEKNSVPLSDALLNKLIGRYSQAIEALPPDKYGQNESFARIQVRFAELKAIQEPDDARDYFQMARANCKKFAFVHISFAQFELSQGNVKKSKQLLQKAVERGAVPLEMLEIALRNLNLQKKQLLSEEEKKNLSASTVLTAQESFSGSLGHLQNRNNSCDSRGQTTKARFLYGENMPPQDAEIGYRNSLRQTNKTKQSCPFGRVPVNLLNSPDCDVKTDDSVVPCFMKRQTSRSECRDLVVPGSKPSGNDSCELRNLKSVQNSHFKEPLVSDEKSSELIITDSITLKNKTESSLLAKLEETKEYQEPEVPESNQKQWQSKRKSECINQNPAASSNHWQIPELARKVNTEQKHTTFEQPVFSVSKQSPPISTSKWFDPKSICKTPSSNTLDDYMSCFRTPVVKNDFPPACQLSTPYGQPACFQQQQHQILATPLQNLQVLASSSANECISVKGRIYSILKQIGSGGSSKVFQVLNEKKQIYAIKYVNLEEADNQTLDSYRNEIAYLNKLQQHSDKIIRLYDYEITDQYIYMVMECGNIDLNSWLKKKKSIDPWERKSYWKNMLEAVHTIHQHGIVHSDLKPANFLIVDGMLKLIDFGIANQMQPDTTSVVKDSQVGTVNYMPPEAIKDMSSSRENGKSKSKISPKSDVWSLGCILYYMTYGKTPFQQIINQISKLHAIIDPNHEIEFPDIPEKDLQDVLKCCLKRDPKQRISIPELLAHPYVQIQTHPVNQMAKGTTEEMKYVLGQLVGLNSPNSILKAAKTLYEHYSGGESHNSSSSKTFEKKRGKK
Sequence of Serine/threonine-protein kinase PAK 4 (Homo sapiens) (O96013 whole entry, looked up): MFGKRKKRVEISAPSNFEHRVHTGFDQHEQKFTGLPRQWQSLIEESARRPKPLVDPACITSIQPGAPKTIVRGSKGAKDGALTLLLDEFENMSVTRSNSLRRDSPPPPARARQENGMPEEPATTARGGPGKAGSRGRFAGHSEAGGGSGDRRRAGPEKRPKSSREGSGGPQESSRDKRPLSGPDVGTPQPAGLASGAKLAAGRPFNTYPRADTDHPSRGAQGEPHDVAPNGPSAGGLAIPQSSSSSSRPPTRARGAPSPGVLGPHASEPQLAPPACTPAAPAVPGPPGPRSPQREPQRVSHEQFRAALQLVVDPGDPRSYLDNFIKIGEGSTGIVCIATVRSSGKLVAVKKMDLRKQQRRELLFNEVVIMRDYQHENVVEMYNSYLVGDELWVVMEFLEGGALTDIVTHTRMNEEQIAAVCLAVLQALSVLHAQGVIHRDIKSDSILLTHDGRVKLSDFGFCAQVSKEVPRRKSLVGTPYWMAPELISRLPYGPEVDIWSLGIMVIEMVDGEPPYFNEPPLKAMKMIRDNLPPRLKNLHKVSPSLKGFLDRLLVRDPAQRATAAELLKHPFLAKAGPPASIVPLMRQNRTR

SMILES: CN1CCN(c2ccc(Nc3nc(N)c(C(=O)c4ccc5c(c4)OCCO5)s3)cc2)CC1
- inhibition [1]: < 50%
- inhibition [2]: 94%
- inhibition [3]: < 50%
- inhibition [4]: < 50%
- inhibition [5]: < 50%
- inhibition [6]: < 50%
- inhibition [7]: < 50%
- inhibition [8]: < 50%
- inhibition [9]: < 50%
- inhibition [10]: < 50%
- inhibition [11]: 78%
- inhibition [12]: < 50%
- inhibition [13]: < 50%
- inhibition [14]: < 50%
- inhibition [15]: < 50%
- inhibition [16]: < 50%
- inhibition [17]: < 50%
- inhibition [18]: < 50%
- inhibition [19]: < 50%
- inhibition [20]: < 50%
- inhibition [21]: < 50%
- inhibition [22]: < 50%
- inhibition [23]: < 50%
- inhibition [24]: < 50%
- inhibition [25]: < 50%
- inhibition [26]: < 50%
- inhibition [27]: < 50%
